Laboratory results published in ChEMBL document CHEMBL1268933, “Discovery of a vorapaxar analog with increased aqueous solubility” (Bioorg Med Chem Lett, 2010).
pIC50, pKi: −log10 of the molar value. ≈ marks a conversion by molar mass, not a printed value. Calls of active or inactive are those of the source. No cut-off for these calls is given here.

Columns and labels:
[1] = target: T1, Proteinase-activated receptor 1 (Homo sapiens, UniProt P25116); assay: Displacement of high affinity TRAP form human platelet PAR1
T1 sequence (P25116 whole entry): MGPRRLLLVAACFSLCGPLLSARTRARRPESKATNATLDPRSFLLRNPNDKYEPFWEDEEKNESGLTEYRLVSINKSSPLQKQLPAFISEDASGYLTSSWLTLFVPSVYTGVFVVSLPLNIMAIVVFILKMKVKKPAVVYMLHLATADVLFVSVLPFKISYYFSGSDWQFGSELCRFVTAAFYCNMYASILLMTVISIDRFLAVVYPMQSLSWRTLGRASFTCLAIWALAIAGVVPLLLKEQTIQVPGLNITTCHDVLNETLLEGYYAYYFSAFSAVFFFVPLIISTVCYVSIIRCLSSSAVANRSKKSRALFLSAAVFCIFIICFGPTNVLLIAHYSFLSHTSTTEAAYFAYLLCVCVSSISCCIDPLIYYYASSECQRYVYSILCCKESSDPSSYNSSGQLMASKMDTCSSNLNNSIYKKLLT
Method in brief: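 Radioligand binding using human platelet membranes as PAR-1 source and tritiated haTRAP as radioligand; run in duplicate, compounds of high interest repeated n≥5 (SD 20%); Ki reported.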

[2] = Equilibrium solubility of the compound after 24 hrs; assay type: physicochemical
[3] = Kinetic solubility of the compound; assay type: physicochemical
Method in brief: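 Kinetic solubility: DMSO serial dilutions added to 10 mM phosphate buffer pH 7.4, equilibrated 30 min at room temperature; precipitate detected by nephelometry; solubility taken as highest concentration not scattering light.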

[4] = AUC in rat; assay type: ADME, organism-based; details: plasma
Method in brief: (§1)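 High-throughput format rat pharmacokinetic screen; plasma AUC and Cmax determined.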

[5] = Cmax in rat; assay type: ADME, organism-based; details: in vivo; method in brief: as §1
[6] = test system: Platelet; assay: Ex-vivo inhibition of PAR1-mediated aggregation of high affinity TRAP-stimulated cynomolgus monkey platelet at 0.1 mg/kg, po administered as single dose measured after 24 hrs; assay type: functional; details: Macaca fascicularis
Method in brief: (§2)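 Cynomolgus monkeys (n = 3) given single oral dose of 0.1 or 0.3 mg/kg; ex vivo haTRAP-induced platelet aggregation measured at time points out to 24 h.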

[7] = test system: Platelet; assay: Ex-vivo inhibition of PAR1-mediated aggregation of high affinity TRAP-stimulated cynomolgus monkey platelet at 0.1 mg/kg, po administered as single dose measured up to 6 hrs; assay type: functional, organism-based; parameters: dose 0.1 mg/kg; details: Macaca fascicularis; method in brief: as §2
[8] = test system: Platelet; assay: Ex-vivo inhibition of PAR1-mediated aggregation of high affinity TRAP-stimulated cynomolgus monkey platelet at 0.3 mg/kg, po administered as single dose measured after 24 hrs; assay type: functional, organism-based; parameters: dose 0.3 mg/kg; details: Macaca fascicularis; method in brief: as §2
[9] = Tmax in monkey at 0.1 mg/kg, po; assay type: ADME, organism-based, Macaca mulatta; parameters: dose 0.1 mg/kg, route oral; details: rhesus monkey, in vivo
[10] = Tmax in monkey at 1 mg/kg, po; assay type: ADME, organism-based, Macaca mulatta; parameters: dose 1 mg/kg, route oral; details: rhesus monkey, in vivo
[11] = AUC (0 to 24 hrs) in monkey at 0.1 mg/kg, po; assay type: ADME, organism-based, Macaca mulatta; parameters: time < 24 hr, dose 0.1 mg/kg, route oral; details: rhesus monkey, plasma
[12] = Cmax in monkey at 0.1 mg/kg, po; assay type: ADME, organism-based, Macaca mulatta; parameters: dose 0.1 mg/kg, route oral; details: rhesus monkey, in vivo
[13] = AUC (0 to 24 hrs) in monkey at 1 mg/kg, po; assay type: ADME, organism-based, Macaca mulatta; parameters: time < 24 hr, dose 1 mg/kg, route oral; details: rhesus monkey, plasma
[14] = Cmax in monkey at 1 mg/kg, po; assay type: ADME, organism-based, Macaca mulatta; parameters: dose 1 mg/kg, route oral; details: rhesus monkey, in vivo
[15] = Permeability across human Caco-2 cell membrane; assay type: ADME, cell-based; details: read-out: permeability
[16] = target: Cytochrome P450 3A4 (Homo sapiens, UniProt P08684); assay: Inhibition of CYP3A4; assay type: ADME
Method in brief: (§3)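 CYP3A4, CYP2D6, CYP2C9 and CYP2C19 inhibition tested under both co-incubation and pre-incubation conditions; IC50 determined.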

[17] = target: Cytochrome P450 2D6 (Homo sapiens, UniProt P10635); assay: Inhibition of CYP2D6; assay type: ADME; method in brief: as §3
[18] = target: Cytochrome P450 2C9 (Homo sapiens, UniProt P11712); assay: Inhibition of CYP2C9; assay type: ADME; method in brief: as §3
[19] = target: Cytochrome P450 2C19 (Homo sapiens, UniProt P33261); assay: Inhibition of CYP2C19; assay type: ADME; method in brief: as §3
[20] = test system: Rhesus monkey; assay: Antithrombotic activity in monkey Folts model; assay type: functional, organism-based; details: Macaca mulatta
Method in brief: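 Folts thrombosis model in anesthetized monkeys; escalating doses given intravenously in sequence to the same animal, alone or with ADP antagonist cangrelor; inhibition of cyclic flow reductions monitored.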

[21] = target: T2, PXR (nuclear receptor subfamily 1 group I member 2) (Homo sapiens, UniProt O75469); assay: Induction of human PXR at 10 uM
T2 sequence (O75469 whole entry): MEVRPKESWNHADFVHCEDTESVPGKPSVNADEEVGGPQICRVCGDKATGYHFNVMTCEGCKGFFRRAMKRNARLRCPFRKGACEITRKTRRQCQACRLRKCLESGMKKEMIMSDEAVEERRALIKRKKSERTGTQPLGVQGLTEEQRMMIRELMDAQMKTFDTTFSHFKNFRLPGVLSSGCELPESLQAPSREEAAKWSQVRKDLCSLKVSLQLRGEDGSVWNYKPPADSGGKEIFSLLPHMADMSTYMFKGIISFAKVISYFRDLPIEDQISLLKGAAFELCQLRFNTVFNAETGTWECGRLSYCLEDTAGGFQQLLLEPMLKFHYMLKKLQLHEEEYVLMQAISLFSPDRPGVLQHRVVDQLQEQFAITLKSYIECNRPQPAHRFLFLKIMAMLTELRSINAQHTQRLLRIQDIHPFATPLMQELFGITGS

Sequence of Cytochrome P450 2C19 (P33261 whole entry): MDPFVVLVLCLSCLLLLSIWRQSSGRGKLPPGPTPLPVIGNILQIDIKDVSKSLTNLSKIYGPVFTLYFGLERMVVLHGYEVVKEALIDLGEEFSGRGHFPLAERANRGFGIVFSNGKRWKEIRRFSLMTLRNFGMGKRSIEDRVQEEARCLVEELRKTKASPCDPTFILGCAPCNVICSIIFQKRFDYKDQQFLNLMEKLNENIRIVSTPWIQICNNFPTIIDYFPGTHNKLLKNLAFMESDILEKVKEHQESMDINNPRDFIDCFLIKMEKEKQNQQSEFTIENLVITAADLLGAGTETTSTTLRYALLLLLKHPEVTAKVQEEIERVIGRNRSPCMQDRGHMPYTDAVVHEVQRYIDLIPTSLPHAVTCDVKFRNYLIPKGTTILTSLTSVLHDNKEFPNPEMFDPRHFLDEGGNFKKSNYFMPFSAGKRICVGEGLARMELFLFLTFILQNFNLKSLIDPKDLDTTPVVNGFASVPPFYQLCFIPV
Sequence of Cytochrome P450 2C9 (P11712 whole entry): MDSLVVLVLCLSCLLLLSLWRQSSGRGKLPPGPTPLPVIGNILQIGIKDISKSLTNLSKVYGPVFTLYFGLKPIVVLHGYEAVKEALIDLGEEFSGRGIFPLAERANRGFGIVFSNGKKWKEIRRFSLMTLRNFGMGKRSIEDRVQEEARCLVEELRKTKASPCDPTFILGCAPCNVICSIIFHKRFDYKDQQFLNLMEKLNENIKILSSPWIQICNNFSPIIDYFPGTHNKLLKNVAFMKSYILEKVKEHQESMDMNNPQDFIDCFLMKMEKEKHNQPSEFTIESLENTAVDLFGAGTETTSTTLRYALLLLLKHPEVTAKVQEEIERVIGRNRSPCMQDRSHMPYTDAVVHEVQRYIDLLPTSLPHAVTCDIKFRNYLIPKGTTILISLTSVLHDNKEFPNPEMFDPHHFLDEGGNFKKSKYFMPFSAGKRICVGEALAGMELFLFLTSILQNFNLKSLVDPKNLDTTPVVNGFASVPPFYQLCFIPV
Sequence of Cytochrome P450 2D6 (P10635 whole entry): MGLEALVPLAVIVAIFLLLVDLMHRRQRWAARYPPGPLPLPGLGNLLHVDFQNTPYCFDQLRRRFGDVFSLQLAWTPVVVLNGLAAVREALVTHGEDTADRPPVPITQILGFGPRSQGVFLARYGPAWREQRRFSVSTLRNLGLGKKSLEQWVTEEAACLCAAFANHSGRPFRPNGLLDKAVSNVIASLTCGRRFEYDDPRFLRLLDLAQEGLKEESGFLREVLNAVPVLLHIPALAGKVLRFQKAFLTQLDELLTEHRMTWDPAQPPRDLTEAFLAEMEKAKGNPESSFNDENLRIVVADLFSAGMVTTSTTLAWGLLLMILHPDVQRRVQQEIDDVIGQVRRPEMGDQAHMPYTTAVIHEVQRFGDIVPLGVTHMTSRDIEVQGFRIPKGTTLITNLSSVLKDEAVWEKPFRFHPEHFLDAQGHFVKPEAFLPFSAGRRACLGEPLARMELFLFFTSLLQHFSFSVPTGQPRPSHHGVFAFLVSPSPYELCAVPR
Sequence of Cytochrome P450 3A4 (P08684 whole entry): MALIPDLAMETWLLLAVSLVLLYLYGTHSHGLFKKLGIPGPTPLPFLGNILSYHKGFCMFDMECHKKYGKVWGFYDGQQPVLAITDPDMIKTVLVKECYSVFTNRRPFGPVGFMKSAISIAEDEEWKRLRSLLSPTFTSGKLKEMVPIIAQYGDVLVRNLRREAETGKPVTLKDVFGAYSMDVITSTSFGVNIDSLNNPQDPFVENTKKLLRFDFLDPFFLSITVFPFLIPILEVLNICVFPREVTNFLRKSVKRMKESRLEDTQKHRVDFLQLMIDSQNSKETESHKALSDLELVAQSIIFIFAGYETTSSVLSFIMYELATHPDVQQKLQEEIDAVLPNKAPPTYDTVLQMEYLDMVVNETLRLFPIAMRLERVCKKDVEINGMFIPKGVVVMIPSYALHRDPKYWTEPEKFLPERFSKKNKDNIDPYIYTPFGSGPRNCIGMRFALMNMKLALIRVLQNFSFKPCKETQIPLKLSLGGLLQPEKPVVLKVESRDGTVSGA

pKi [1] | solubility kinetic [3] [µM] | AUC [4] [ng·h/mL] | Cmax [5] [ng/mL] | SMILES | further results
6.47 | – | – | – | CCOC(=O)N[C@@H]1CC[C@@H]2[C@@H](C1)C[C@H]1C(=O)O[C@H](C)[C@H]1[C@H]2/C=C/c1ccc(-c2cncnc2)cn1 | –
8.10 | < 5 | 3060 | 974 | CCOC(=O)N[C@@H]1CC[C@@H]2[C@@H](C1)C[C@H]1C(=O)O[C@H](C)[C@H]1[C@H]2/C=C/c1ccc(-c2cccc(F)c2)cn1 [VORAPAXAR] | solubility thermodynamic at 24 h [2]: 2.8 µM (≈ 1.38 µg/mL)
7.82 | 12 (≈ 6 µg/mL) | 5220 | 1570 | CCOC(=O)N[C@@H]1CC[C@@H]2[C@@H](C1)C[C@H]1C(=O)O[C@H](C)[C@H]1[C@H]2/C=C/c1ccc(-c2ccccc2C#N)cn1 | –
6.84 | – | – | – | CCOC(=O)N[C@@H]1CC[C@@H]2[C@@H](C1)C[C@H]1C(=O)O[C@H](C)[C@H]1[C@H]2/C=C/c1ccc(-c2cc(C)ccn2)cn1 | –
7.72 | 75 (≈ 35.7 µg/mL) | 10100 | 3070 | CCOC(=O)N[C@@H]1CC[C@@H]2[C@@H](C1)C[C@H]1C(=O)O[C@H](C)[C@H]1[C@H]2/C=C/c1ccc(-c2ccccn2)cn1 | inhibition in vivo at 0.1 mg/kg [6]: 70%; inhibition [7]: Active; inhibition [8]: Active; Tmax [9]: 60 min; Tmax [10]: 30 min; AUC(0-t) at 24 h [11]: 50 ng·h/mL; Cmax [12]: 16 ng/mL; AUC(0-t) at 24 h [13]: 2520 ng·h/mL; Cmax [14]: 236 ng/mL; Papp [15]: 28.3 ×10⁻⁶ cm/s; solubility thermodynamic at 24 h [2]: 67 µM (≈ 31.9 µg/mL); pIC50 [16]: < 4.52; pIC50 [17]: < 4.52; pIC50 [18]: < 4.52; pIC50 [19]: < 4.52; Activity [20]: Dose-dependent effect; induction at 10 µM [21]: 0.13%
6.62 | – | – | – | CCOC(=O)N[C@@H]1CC[C@@H]2[C@@H](C1)C[C@H]1C(=O)O[C@H](C)[C@H]1[C@H]2/C=C/c1ccc(-c2cccnc2)cn1 | –
7.12 | – | – | – | CCOC(=O)N[C@@H]1CC[C@@H]2[C@@H](C1)C[C@H]1C(=O)O[C@H](C)[C@H]1[C@H]2/C=C/c1ccc(-c2nccs2)cn1 | –
7.21 | 12 (≈ 5.57 µg/mL) | – | – | CCOC(=O)N[C@@H]1CC[C@@H]2[C@@H](C1)C[C@H]1C(=O)O[C@H](C)[C@H]1[C@H]2/C=C/c1ccc(-c2ccoc2)cn1 | –
6.60 | – | – | – | CCOC(=O)N[C@@H]1CC[C@@H]2[C@@H](C1)C[C@H]1C(=O)O[C@H](C)[C@H]1[C@H]2/C=C/c1ccc(-c2ccncc2)cn1 | –
7.92 | < 5 | 319 | 368 | CCOC(=O)N[C@@H]1CC[C@@H]2[C@@H](C1)C[C@H]1C(=O)O[C@H](C)[C@H]1[C@H]2/C=C/c1ccc(-c2cccc(OC)c2)cn1 | –
7.38 | – | – | – | CCOC(=O)N[C@@H]1CC[C@@H]2[C@@H](C1)C[C@H]1C(=O)O[C@H](C)[C@H]1[C@H]2/C=C/c1ccc(-c2ccc(C)cn2)cn1 | –
